# Screening data as filed in PubChem BioAssay.
# Hits are enriched below; roughly 2.1% of the tested compounds scored in any of these assays.
# RanGTP-Imp inh: disruptors of Ran-importin-beta complex formation – biochemical, FRET, CFP-Ran, YFP-importin-beta, homogeneous, primary screen; cell-free CFP-Ran/YFP-importin-beta FRET ratio; inhibition, % (test concentration not listed); 300,000 tested, 1.1% active; AID 2216;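 active = more than half of the replicate wells show a fall in the fluorescence ratio signal beyond about 16%, limit read from the data, passing the limit was not always enough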;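 note: 0% = DMSO wells and 100% = Ran loaded with GDP instead of GTP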
# TbHK1 inh: T. brucei hexokinase 1 inhibition. recombinant TbHK1, G6PDH-coupled NADH A340. inhibition, % at 10 µM. 220,000 tested, 0.11% active;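 active = inhibition of 50% or more in the single-dose primary screen; inactive = inhibition below 50%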
# Hck-Nef inh: human Hck-Nef kinase inhibition; P08631; inhibition, % at 20 µM; Recombinant Hck-YEEI plus Nef, Z-Lyte FRET kinase assay; AID 463187; 220,000 tested, 0.68% active;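 active = Hck-Nef kinase inhibition above about 50%, limit read from the data; inactive = inhibition below that limit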;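 note: 0% = DMSO with Hck plus Nef and 100% = Hck alone without Nef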
# Runt-SMMHC FRET: Runt domain-CBFb-SMMHC interaction inhibition; Q01196+Q13951; Cerulean-Runt/Venus-CBFb-SMMHC FRET ratio 530/480, 1 h; inhibition, % at 20 µM; 220,000 tested, 0.74% active; AID 1434;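 active = mean inhibition across duplicate retests at 20 µM reaching about 50%, limit read from the data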;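 note: 0% = DMSO wells and 100% = wells with excess untagged CBFb-SMMHC; inhibitors lower the FRET ratio by blocking Runt binding to CBFb-SMMHC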
# Runt-CBFb FRET: Runt domain-CBFb interaction inhibition | inhibition, % at 20 µM | 220,000 tested, 0.46% active | Q01196+Q13951 | Cerulean-Runt/Venus-CBFb FRET ratio 530/480, 1 h;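 active = inhibition over about 50% at 20 µM in the single-dose screen, limit read from the data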;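 note: 0% = DMSO wells and 100% = excess unlabeled CBFb competitor control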
#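 Doses: 20 µM compound in 1% DMSO | Material: Cerulean-labeled Runt domain protein | Amount: Each fluorescent fusion protein 100 nM | Schedule: Two 1 h room-temperature incubations shielded from light | Measured by: FRET fluorescence | Evaluation: Loss of energy transfer signal | Controls: Unlabeled CBFb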
# p97 ATPase inh: human p97 ATPase inhibition; 220,000 tested, 0.42% active; AID 1481; recombinant p97 ATPase, Kinase-Glo ATP luminescence, 3 h; inhibition, % at 8 µM; P55072; in the data active = inhibition above about 15%;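 note: 0% = DMSO vehicle and 100% = wells lacking enzyme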
# Target sequence (P55072 whole entry, looked up): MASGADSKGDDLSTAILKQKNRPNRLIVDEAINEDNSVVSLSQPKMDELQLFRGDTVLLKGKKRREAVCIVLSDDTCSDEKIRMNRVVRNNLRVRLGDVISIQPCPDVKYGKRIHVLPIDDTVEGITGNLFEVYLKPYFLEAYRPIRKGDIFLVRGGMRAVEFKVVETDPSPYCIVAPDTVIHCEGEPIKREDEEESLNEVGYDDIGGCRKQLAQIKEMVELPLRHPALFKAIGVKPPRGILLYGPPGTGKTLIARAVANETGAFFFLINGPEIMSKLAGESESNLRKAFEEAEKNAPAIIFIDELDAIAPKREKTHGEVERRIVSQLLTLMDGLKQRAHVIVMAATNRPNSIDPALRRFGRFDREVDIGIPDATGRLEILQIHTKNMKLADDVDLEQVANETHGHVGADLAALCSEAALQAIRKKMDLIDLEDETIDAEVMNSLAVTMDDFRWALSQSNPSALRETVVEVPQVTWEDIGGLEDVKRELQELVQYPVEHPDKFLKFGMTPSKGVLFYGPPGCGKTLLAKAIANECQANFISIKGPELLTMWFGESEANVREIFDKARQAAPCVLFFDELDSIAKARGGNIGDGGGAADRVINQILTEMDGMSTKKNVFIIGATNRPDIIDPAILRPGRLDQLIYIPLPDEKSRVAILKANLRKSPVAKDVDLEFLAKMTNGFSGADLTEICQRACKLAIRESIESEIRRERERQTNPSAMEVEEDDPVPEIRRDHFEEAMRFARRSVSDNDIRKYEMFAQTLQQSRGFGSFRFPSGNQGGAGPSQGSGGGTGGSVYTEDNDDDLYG
# Active calls of the source: *; ? = inconclusive; · = no result given.
SMILES,RanGTP-Imp inh,TbHK1 inh,Hck-Nef inh,Runt-SMMHC FRET,Runt-CBFb FRET,p97 ATPase inh
CCOC(=O)/C(C#N)=C/c1cc2ccc(C)cc2nc1Cl,-3,-2,2,-9,-4,6
O=C(NCCCNC(=O)c1cnccn1)c1cccc(F)c1,-2,·,·,·,·,·
COc1cc(-c2nc(-c3ccc(NC(=O)c4ccc(Br)o4)cc3)no2)cc(OC)c1OC,?,-26,11,0,0,2
Cc1cc(OCc2ccc(C(=O)n3cccn3)o2)ccc1Cl,67*,-6,1,-12,1,-2
CCOC(=O)c1nnn2c1nc(SCC(C)=O)c1ccccc12,-9,-14,13,0,0,-1
CCN1CCc2c(sc(NC(=O)c3ccc(S(=O)(=O)N4CC(C)OC(C)C4)cc3)c2C(N)=O)C1 (configuration not stated),28*,·,·,·,·,·
CCN(CC)CCN1C(=O)C(=O)/C(=C(/O)c2cccc(OC)c2)C1c1ccccn1 (configuration not stated),43*,18,2,-5,1,-3
CCCCCCNC(=O)C(C#N)c1nc2ccccc2nc1N1CCCC1 (configuration not stated),24*,14,-1,-100,-5,-8
COc1ccccc1OCCNC(=O)Nc1cc(F)c(F)cc1Cl,0,-2,-2,0,-1,5
CCOC(=O)C1CCN(c2nc3cc(OC)ccc3cc2C#N)CC1,-1,3,7,2,15,0
Cc1ccc(S(=O)(=O)N(C)CC(=O)N2CCOCC2)cc1,2,-1,7,-2,2,2
CC(=O)c1ccc(COC(=O)c2cc3ccccc3oc2=O)cc1,3,·,·,·,·,·
N#C/C(=C/c1ccc(-c2cc(C(=O)O)cc(C(=O)O)c2)o1)c1nc2ccccc2s1,-69,-4,28,69*,85*,1
COc1cccc(C2C=C(c3ccc(Br)s3)Nc3ncnn32)c1OC (configuration not stated),-15,-12,-6,63*,19,-4
CCN1C(=C(C#N)C#N)C=Cc2cc(C)ccc21,52*,-6,19,77*,-36,2
O=c1ccc2cc(O)c(O)cc2o1,81*,-8,25,73*,4,0
CC(C)N1CCc2c(sc(NC(=O)c3ccc(S(=O)(=O)N4CCOCC4)cc3)c2C#N)C1,43*,-10,-1,29,15,8
COc1ccc(N2CCN(C(=O)CCNC(=O)Cn3ccc4ccccc4c3=O)CC2)cc1,1,8,-13,-38,0,-3
COc1cc([C@@H]2[C@H]3CNCC=C3C(C#N)=C(N)C2(C#N)C#N)ccc1OC(C)C,63*,-7,17,52,7,-2
CC(=O)N1CCN(C(=O)C(Cc2c[nH]c3ccccc23)NC(=O)c2ccccc2Cl)CC1 (configuration not stated),0,·,·,·,·,·
O=C(O)c1cc(-c2ccc(/C=C3\NC(=O)N(c4ccc(Cl)cc4)C3=O)o2)ccc1Cl,9,-6,8,81*,18,4
Cc1cc([N+](=O)[O-])c(C)cc1-c1ccc(/C=N/NC(=O)Cn2nnnc2N)o1,-5,-18,53*,12,19,3
Cc1[nH]c2ccccc2c1/C=C/C(=O)c1ccccc1,41*,-10,2,-36,-31,1
C=CCOc1ccc(/C=N/NC(=O)CN2CCCCC2)cc1OC,-5,·,·,·,·,·
Cc1cc(C)cc(OCC(O)CN2CC(C)OC(C)C2)c1 (configuration not stated),0,·,·,·,·,·
SMILES,RanGTP-Imp inh,TbHK1 inh,Hck-Nef inh,Runt-SMMHC FRET,Runt-CBFb FRET,p97 ATPase inh
CCOc1ccccc1NC(=O)N1CCC(NC(=O)C2CCCCC2)CC1,-1,·,·,·,·,·
CC1CC(C)CN(C2CCCCC2NS(=O)(=O)c2ccc(Cl)cc2)C1 (configuration not stated),-1,·,·,·,·,·
O=C1CCCN1CCCNc1ccc2nnc(CCC(=O)N3CCN(c4ccccc4)CC3)n2n1,-2,·,·,·,·,·
COc1ccc(C(=O)N/C(=C\c2ccc3c(c2)OCO3)C(=O)Nc2cccc(C(=O)O)c2)cc1,-1,-9,24,0,0,0
COC(=O)CCC(=O)OC1(C)C(=O)C=C2C=C(C3CC3)N(Cc3ccc4c(c3)OCO4)C=C2C1=O (configuration not stated),-4,-36,18,2,8,·
C=CCOc1c(Br)cc(C2C3=C(CCCC3=O)N(C)C3=C2C(=O)CCC3)cc1OCC,101*,-11,53*,·,96*,-4
COc1ccccc1CCNC(=O)c1cc(-c2ccncc2)nc2ccc(Br)cc12,1,-17,51*,-5,-4,13
O=C(CCS(=O)(=O)c1cccs1)Nc1ccc(C(=O)NC2CCCC2)cc1,-2,-8,17,0,-1,3
CCOC(=O)c1cc2c(=O)n3ccccc3nc2n(Cc2ccco2)c1=NC(=O)c1ccccc1OC,62*,-16,19,86*,89*,5
Cc1cccn2c(=O)nc(SCC(=O)Nc3ccc4c(c3)OCO4)nc12,3,·,·,·,·,·
CCc1cc(=O)oc2c(CNCc3ccccc3F)c(O)c(Cl)cc12,36*,·,·,·,·,·
CN1/C(=C\C(=O)Nc2ccc(F)cc2)C(C)(C)c2ccccc21,0,-25,0,-6,-2,8
CCN(CC)c1ccc(C=C2C(=O)OC3(CCCCC3)OC2=O)cc1,?,-3,14,-24,-6,2
COc1ccc(-c2ccc(-c3noc(C4CCCCC4)n3)c(OC)n2)cc1,19*,-8,1,5,0,6
COc1ccc(CNC(=O)c2cc3c(=O)n4cccc(C)c4nc3n(CC3CCCO3)c2=N)cc1 (configuration not stated),77*,·,·,·,·,·
N#CC(C#N)=Cc1c[nH]c(=O)c(C#N)c1Nc1ccccc1,67*,·,·,·,·,·
Cc1sccc1C1C(C#N)=C(N)SC(N)=C1C#N,68*,-15,17,41,46,4
CCOc1cc(C2C3=C(CCCC3=O)Nc3ccc4ncccc4c32)ccc1O (configuration not stated),22*,-8,18,-3,0,6
O=C(N/N=C/c1sc(=O)[nH]c1-[n+]1ccc2ccccc2c1)c1ccccc1[O-],24*,·,·,·,·,·
COC(=O)C1C(O)CCC2CN3CCc4c([nH]c5ccccc45)C3CC21 (configuration not stated),65*,-11,12,71*,8,·
COc1ccc(C(=O)NCCNc2nc3c(C)cccc3cc2C#N)cc1OC,40*,·,·,·,·,·
CC(C)N1CCc2c(sc(NC(=O)c3ccc(S(=O)(=O)N4CCc5ccccc54)cc3)c2C(N)=O)C1,90*,-22,-56,26,-14,7
CC(C)C[C@@H]1NC(=O)[C@H](Cc2ccc(O)cc2)NC(=O)c2cc([N+](=O)[O-])cc(I)c2NCCC[C@@H](C(N)=O)NC1=O,·,-4,-4,-8,-4,16*
CC(=O)Nc1ccc(NC(=O)CS(=O)(=O)c2cn(CC(=O)N3CCC(C)CC3)c3ccccc23)cc1,0,·,·,·,·,·
Cc1[nH]c2ccccc2c1CCCO,18*,-13,-18,84,9,0
